NF-kB expr up = NF-kB expression increase, human neuronal cells | fold change at 12.5 µM | NF-kB reporter expression; active compounds read high | hit rate 1.6% among 190,000; in the data active = fold change above about 3.3
STAT3 inh-1 = inhibitors of IL-6 induced STAT3 signaling | hit rate 0.89% among 190,000 | U3A cells, IL-6 STAT3-luciferase reporter, luminescence; host cell line lacks STAT1 | inhibition, % at 5.5 µM;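 active = inhibition above the mean inhibition across all screened compounds plus 3 SD, cut at about 44% in these data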
STAT1 inh = inhibitors of IFN-gamma induced STAT1 signaling; NIH 3T3 STAT1-luciferase reporter, luminescence; inhibition, % at 5.5 µM; hit rate 0.35% among 200,000; AID 920;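 active = inhibition above a set limit, the mean inhibition across all tested compounds plus 3 SD, cut at about 34% in these data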
STAT3 act = activators of IL-6 induced STAT3 signaling; U3A cells, IL-6 STAT3-luciferase reporter, luminescence; 100% = signal with IL-6 EC80 alone; activation (% of control), % at 5.6 µM; hit rate 0.91% among 190,000; AID 871;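 active = activation above the screen-wide mean of compound activation plus 3 SD, cut at about 130% in these data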
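Material: human U3A cells carrying STAT3-luciferase construct. Measured by: reporter luminescence signal. Timing: compound 1 h, then IL-6 6 h at 37 °C.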
APP 5'UTR act = APP 5'UTR luciferase reporter activation | SH-SY5Y APP 5'UTR luciferase reporter, luminescence; zero percent = DMSO vehicle wells | activation, % at 2 µM | hit rate 1% among 190,000 | AID 1276;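 active = activation above a set limit, based on mean plus 3 SD of controls, cut at about 140% in these data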
STAT1 activator = activators of IFN-gamma induced STAT1 signaling; NIH 3T3 STAT1-luciferase reporter, luminescence; 100% = IFN-gamma alone, no compound; activation (% of control), % at 5.5 µM; hit rate 2.6% among 200,000; AID 932;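 active = activation above the screen-wide mean activation plus 3 SD, cut at about 130% in these data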
STAT3 inh-2 = confirmation of STAT3 signaling inhibitors; AID 1265; inhibition, % at 5.7 µM; hit rate 45% among 1,200; shares compounds with STAT3 inh-1; U3A cells, IL-6 STAT3 luciferase reporter, luminescence; cell line lacks STAT1;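 active = inhibition above the hit cutoff computed for the primary STAT3 screen, cut at about 44% in these data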
NFkB inh STAT3ct = inhibits NF-kappaB, counter-screen to STAT3 inhibitors | shares compounds with STAT3 inh-1 | HEK293T NF-kB luciferase reporter, TNF-alpha induced | inhibition, % at 5.7 µM | hit rate 36% among 1,200 | AID 1308;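 active = inhibition above the mean of solvent-only control wells plus 3 SD, cutoff set per campaign, cut at about 13% in these data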
STAT1 inh 2 = counter-screen for STAT3 inhibitors: STAT1 inhibition. shares compounds with STAT3 inh-1. NIH 3T3 STAT1-luciferase reporter, IFN-gamma induced, luminescence. inhibition, % at 5.7 µM. hit rate 27% among 1,200. AID 1317;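 active = inhibition above the mean plus 3 SD of solvent-only control wells, limit set per screening run, cut at about 16% in these data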
Hits are given with their value; – = inactive; · = no result shown. Hits are enriched below; roughly 4.9% of the tested compounds scored in any of these assays.

SMILES | NF-kB expr up | STAT3 inh-1 | STAT1 inh | STAT3 act | APP 5'UTR act | STAT1 activator | STAT3 inh-2 | NFkB inh STAT3ct | STAT1 inh 2
O=C(CCCC(=O)N/N=C\c1ccccn1)N/N=C\c1ccccn1 | – | – | – | – | – | – | · | · | ·
CCCn1c(C)cc(C(=O)COc2ccc(C)nc2[N+](=O)[O-])c1C | – | – | – | – | – | – | · | · | ·
CCCC(=O)NCc1nc2ccccc2n1C | – | – | – | – | – | – | · | · | ·
CCOC(=O)c1c(Cc2ccccc2)c[nH]c1C | – | – | – | – | – | – | · | · | ·
COC(=O)C(C(=O)Nc1ccccc1C)C1CCCCCC1 (centres undefined) | – | – | – | – | – | – | · | · | ·
O=C(Nc1ccc(NC(=O)c2cc3ccccc3o2)cc1)c1ccc2c(c1)OCCO2 | – | 47 | – | – | – | – | 51 | 54 | 23
O=C(CSc1ccc2ccccc2c1)Nc1ccncc1 | – | 50 | – | – | – | – | 45 | – | –
C=CCOC(=O)C1=C[C@H](c2cn(C(C)=O)c3ccccc23)C[C@H](OCCCCO)O1 | – | · | – | · | – | – | · | · | ·
CCOc1ccccc1N1CC(O)=C(c2nc3ccccc3s2)C1=N | – | – | – | – | – | – | · | · | ·
O=C(Nc1ccc(Br)cc1)c1ccc(F)c(S(=O)(=O)NCc2cccs2)c1 | – | 57 | – | – | – | – | 69 | 17 | 16
CCN(CC)S(=O)(=O)c1ccc(C(=O)Nc2ccc(Cc3ccncc3)cc2)cc1 | – | 64 | – | – | – | – | 61 | 16 | 16
CN(CCC#N)CC(=O)Nc1ccc(NC(=O)CN(C)CCC#N)cc1 | – | – | – | – | – | – | · | · | ·
CCOc1ccc(-c2noc(CCC(=O)O)n2)cc1 | – | 59 | – | – | – | – | – | 24 | –
O=C(Nc1ccc(N2CCN(C(=O)c3ccc(Cl)cc3)CC2)cc1)c1ccc2c(c1)OCCO2 | – | 87 | – | – | – | – | 79 | 29 | –
Cc1nc2ccccc2cc1OCc1ccccc1 | – | 69 | – | – | – | – | 50 | – | –
CCc1cc2c(=O)n(CC(C)C)cnc2s1 | – | – | – | – | – | – | · | · | ·
C=CCn1c(C)cc(C(=O)COC(=O)CNC(=O)c2ccccc2)c1C | – | 46 | – | – | – | – | – | – | –
NC(=O)C1CCN(c2ccc(S(=O)(=O)N3CCC(Cc4ccccc4)CC3)cn2)CC1 | – | 64 | – | – | – | – | 55 | – | –
CCOC(=O)c1cc(-c2ccc(OC)cc2)n(CCC(=O)NC2CCN(Cc3ccccc3)CC2)c1C | – | – | – | – | – | – | · | · | ·
COc1ccc(CCNc2ncnc3sccc23)cc1OC | – | 89 | – | – | – | – | 89 | 40 | 31
COc1ccc(-n2c(-c3ccc(Br)cc3)c[n+]3c2SC(C)C3)cc1 (centres undefined) | – | 46 | – | – | – | – | – | – | 22
Cc1cccc(N=C2NC(=O)c3cc([N+](=O)[O-])ccc32)c1 | – | – | – | – | – | – | · | · | ·
O=[N+]([O-])c1ccc(N/N=C/c2c[nH]c3ccccc23)cc1 | – | 48 | – | – | – | – | – | – | –
CCOc1ccc2nc(NC(=O)c3ccoc3C)sc2c1 | 3.5 | 79 | – | – | 168 | – | 47 | 14 | –
O=C(COc1cccc2ccccc12)NNC(=O)CSCCO | – | – | – | – | – | – | · | · | ·
SMILES | NF-kB expr up | STAT3 inh-1 | STAT1 inh | STAT3 act | APP 5'UTR act | STAT1 activator | STAT3 inh-2 | NFkB inh STAT3ct | STAT1 inh 2
O=Nc1c2cc(-c3ccccc3)[nH]nc-2c2ccccc12 | 4.8 | 98 | – | – | – | – | 48 | 30 | –
C=CCn1c(C)cc(C(=O)COc2ccc(C)nc2[N+](=O)[O-])c1C | – | 54 | – | – | – | – | – | – | –
Cc1ccccc1OCc1nnc(SCC(=O)Nc2ccc3nc(SCC(=O)Nc4ccccc4)sc3c2)n1C | – | – | – | – | – | – | · | · | ·
CN(Cc1c(C(=O)N2CCc3ccccc3C2)nc2ccc(Cl)cn12)C(C1CC1)C1CC1 | – | – | – | – | – | – | · | · | ·
CCn1c(SC)nnc1-c1c[nH]c2ccccc12 | – | – | – | – | · | – | · | · | ·
CCOc1ccc(S(=O)(=O)NCc2ccncc2)cc1 | – | 88 | – | – | – | – | 82 | 34 | 24
CCOC(=O)c1ccc(NC(=O)c2cccc(S(=O)(=O)N3CCOCC3)c2)cc1 | – | 58 | – | – | – | – | – | – | –
CCOC(=O)N1CCC(Nc2ncnc3c2cnn3-c2ccc(C)cc2C)CC1 | – | 64 | – | – | – | – | 49 | 14 | –
CC(c1ccc(F)cc1)n1cc(C(=O)NCCN(C)C)nn1 (centres undefined) | – | – | – | – | – | – | · | · | ·
CC(C)C(c1nnnn1C(C)(C)C)N1CCN(c2cccc(Cl)c2)CC1 (centres undefined) | – | – | – | – | – | – | · | · | ·
CC(C)Cn1c(SCC(=O)N2CCN(C(=O)c3ccco3)CC2)nc2ccccc2c1=O | – | – | – | – | – | – | · | · | ·
Fc1cccc(/C=N/Nc2ccc3ccccc3n2)c1 | – | 60 | – | – | 225 | – | – | – | –
CCn1cc([N+](=O)[O-])c(C(=O)Nc2nc(-c3ccc(C)cc3)c(C)s2)n1 | – | 56 | – | – | – | – | – | – | –
CCN(CC)CCn1c(NCc2nc3ccccc3n2Cc2ccccc2)nc2ccccc21 | – | – | – | – | – | – | · | · | ·
COc1cc(-c2nnc(COC(=O)c3c4c(nc5ccccc35)CCCC4)o2)cc(OC)c1OC | – | – | – | – | – | – | · | · | ·
O=C(COC(=O)C1=COCCO1)Nc1ccc(Oc2ccccc2)cc1 | – | – | – | – | – | – | · | · | ·
CCCCOc1ccc(Br)cc1CSC(=N)N | – | 58 | – | – | – | – | 71 | 25 | 21
Cc1cc(C)n(-c2ccc(C(=O)Nc3cccnc3Cl)cc2)n1 | – | – | – | – | – | – | · | · | ·
Fc1ccc(C2c3[nH]c4ccccc4c3CCN2Cc2ccoc2)cc1 (centres undefined) | – | – | – | – | – | – | · | · | ·
Cc1cnc(NC(=O)c2ccncc2)s1 | – | – | – | – | – | – | · | · | ·
Cc1csc(NC(=O)CCCc2cccs2)n1 | – | – | – | – | – | – | · | · | ·
CCNC(=O)NC(=O)C(C)OC(=O)c1cccn1C (centres undefined) | – | – | – | – | – | – | · | · | ·
CC(=O)Nc1ccc(Nc2nc(C)nc3c2oc2ccccc23)cc1 | – | – | – | – | – | – | · | · | ·

Screening data as filed in PubChem.
